The source of these data is ChEMBL document CHEMBL5247650, “New Dual Inhibitors of Bacterial Topoisomerases with Broad-Spectrum Antibacterial Activity and In Vivo Efficacy against Vancomycin-Intermediate Staphylococcus aureus” (J Med Chem, 2023).

Series [1] concerns Klebsiella pneumoniae. The series can be described thus: Antibacterial activity against Klebsiella pneumoniae ATCC 10031 assessed as bacterial growth inhibition incubated for 18 hrs by microplate reader based analysis. Format: functional.
Series [2] deals with Acinetobacter baumannii. The series can be described thus: Antibacterial activity against Acinetobacter baumannii ATCC 17978 assessed as bacterial growth inhibition incubated for 18 hrs by microplate reader based analysis. Format: functional.
For series [3], the system named is Enterobacter cloacae. Briefly: Antibacterial activity against Enterobacter cloacae subsp. cloacae ATCC 13047 assessed as bacterial growth inhibition incubated for 18 hrs by microplate reader based analysis. Format: functional.
In series [4] the test system is Escherichia coli. The series can be described thus: Antibacterial activity against Escherichia coli ATCC 25922 assessed as bacterial growth inhibition incubated for 18 hrs by microplate reader based analysis. Format: functional.
Series [5] deals with Pseudomonas aeruginosa. Briefly: Antibacterial activity against Pseudomonas aeruginosa ATCC 27853 assessed as bacterial growth inhibition incubated for 18 hrs by microplate reader based analysis. Format: functional.
Series [6] concerns Acinetobacter baumannii. The series can be described thus: Antibacterial activity against clinical isolate Acinetobacter baumannii assessed as bacterial growth inhibition at 4 ug/ml by CLSI based broth microdilution method relative to control. Format: functional, organism-based. Conditions: dose 4.0 µg/ml. A digest of the protocol:
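Hungarian clinical isolates and control strains were tested by the same CLSI broth microdilution procedure (MHBII, OD600 read-out after 18 h at 37 °C), run in 384-well plates.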

Series [7] is described as follows: Plasma protein binding in CD-1 mouse assessed as unbound fraction at 5 uM incubated for 4 hrs by equilibrium dialysis method. Format: ADME, cell-free. Put shortly:
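Equilibrium dialysis in pooled male CD-1 mouse plasma. Compound at 5 μM (0.5% DMSO), two replicates, 4 h at 37 °C, sampled at 0 min and 4 h. Buffer and plasma aliquots were matrix-matched, quenched with acetonitrile/methanol (2:1) containing internal standard, and analysed by LC–MS/MS. Caffeine, verapamil and nicardipine served as binding controls.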
(Equilibrium dialysis compares concentrations on both sides of a semipermeable membrane.)

Series [8] can be described thus: Inhibition of Escherichia coli DNA topoisomerase 4 relaxation.
Series [9] relates to Enterococcus faecalis. Briefly: Antibacterial activity against Enterococcus faecalis ATCC 29212 assessed as bacterial growth inhibition incubated for 18 hrs by microplate reader based analysis. Format: functional.
In series [10] the test system is Staphylococcus aureus. Briefly: Antibacterial activity against Staphylococcus aureus ATCC 29213 assessed as bacterial growth inhibition incubated for 18 hrs by microplate reader based analysis. Format: functional.
In series [11] the test system is Staphylococcus aureus. Briefly: Antibacterial activity against Vancomycin-intermediate Staphylococcus aureus ATCC 700699 assessed as bacterial growth inhibition incubated for 18 hrs by microplate reader based analysis. Format: functional.
Series [12] has as its system Staphylococcus aureus. The series can be described thus: Antibacterial activity against Methicillin-resistant Staphylococcus aureus ATCC 43300 assessed as bacterial growth inhibition incubated for 18 hrs by microplate reader based analysis. Format: functional. A digest of the protocol:
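Cation-adjusted Mueller Hinton broth II; strains grown overnight on agar then broth at 37 °C. Two-fold 12-step serial dilutions from DMSO stocks (final DMSO at most 0.64%), 5 × 10^4 cells per well, three parallel replicates, 37 °C with 150 rpm shaking for 18 h.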

In series [13] the test system is Enterococcus faecium. The series can be described thus: Antibacterial activity against Enterococcus faecium ATCC 700221 assessed as bacterial growth inhibition incubated for 18 hrs by microplate reader based analysis. Format: functional.
In series [14] the test system is MCF7. The series can be described thus: Cytotoxicity against human MCF7 cells assessed as reduction in cell growth upto 100 uM incubated for 72 hrs by MTS assay. Format: toxicity, cell-based. Conditions: mcf7, 72 h. For orientation: Formazan colour is commonly taken as a measure of viable cells.
Series [15] deals with HepG2. The series can be described thus: Cytotoxicity against human HepG2 cells assessed as reduction in cell growth upto 100 uM incubated for 72 hrs by MTS assay. Format: toxicity, cell-based. The note with it: hepg2, 72 h.
The test system of series [16] is MCF7. Briefly: Cytotoxicity against human MCF7 cells assessed as reduction in cell growth upto 100 uM incubated for 72 hrs in absence of fetal bovine serum by MTS assay. The note with it: mcf7, 72 h. Format: toxicity, cell-based.
In series [17] the target is Sodium channel protein type 5 subunit alpha (Homo sapiens, UniProt Q14524). Briefly: Inhibition of Nav1.5 ion channel (unknown origin) expressed in CHO cells at 10 microM by patch-clamp method. Format: cell-based. For orientation: The patch-clamp technique gives a direct electrical read-out from membranes.
Chain of Sodium channel protein type 5 subunit alpha (Q14524 whole entry): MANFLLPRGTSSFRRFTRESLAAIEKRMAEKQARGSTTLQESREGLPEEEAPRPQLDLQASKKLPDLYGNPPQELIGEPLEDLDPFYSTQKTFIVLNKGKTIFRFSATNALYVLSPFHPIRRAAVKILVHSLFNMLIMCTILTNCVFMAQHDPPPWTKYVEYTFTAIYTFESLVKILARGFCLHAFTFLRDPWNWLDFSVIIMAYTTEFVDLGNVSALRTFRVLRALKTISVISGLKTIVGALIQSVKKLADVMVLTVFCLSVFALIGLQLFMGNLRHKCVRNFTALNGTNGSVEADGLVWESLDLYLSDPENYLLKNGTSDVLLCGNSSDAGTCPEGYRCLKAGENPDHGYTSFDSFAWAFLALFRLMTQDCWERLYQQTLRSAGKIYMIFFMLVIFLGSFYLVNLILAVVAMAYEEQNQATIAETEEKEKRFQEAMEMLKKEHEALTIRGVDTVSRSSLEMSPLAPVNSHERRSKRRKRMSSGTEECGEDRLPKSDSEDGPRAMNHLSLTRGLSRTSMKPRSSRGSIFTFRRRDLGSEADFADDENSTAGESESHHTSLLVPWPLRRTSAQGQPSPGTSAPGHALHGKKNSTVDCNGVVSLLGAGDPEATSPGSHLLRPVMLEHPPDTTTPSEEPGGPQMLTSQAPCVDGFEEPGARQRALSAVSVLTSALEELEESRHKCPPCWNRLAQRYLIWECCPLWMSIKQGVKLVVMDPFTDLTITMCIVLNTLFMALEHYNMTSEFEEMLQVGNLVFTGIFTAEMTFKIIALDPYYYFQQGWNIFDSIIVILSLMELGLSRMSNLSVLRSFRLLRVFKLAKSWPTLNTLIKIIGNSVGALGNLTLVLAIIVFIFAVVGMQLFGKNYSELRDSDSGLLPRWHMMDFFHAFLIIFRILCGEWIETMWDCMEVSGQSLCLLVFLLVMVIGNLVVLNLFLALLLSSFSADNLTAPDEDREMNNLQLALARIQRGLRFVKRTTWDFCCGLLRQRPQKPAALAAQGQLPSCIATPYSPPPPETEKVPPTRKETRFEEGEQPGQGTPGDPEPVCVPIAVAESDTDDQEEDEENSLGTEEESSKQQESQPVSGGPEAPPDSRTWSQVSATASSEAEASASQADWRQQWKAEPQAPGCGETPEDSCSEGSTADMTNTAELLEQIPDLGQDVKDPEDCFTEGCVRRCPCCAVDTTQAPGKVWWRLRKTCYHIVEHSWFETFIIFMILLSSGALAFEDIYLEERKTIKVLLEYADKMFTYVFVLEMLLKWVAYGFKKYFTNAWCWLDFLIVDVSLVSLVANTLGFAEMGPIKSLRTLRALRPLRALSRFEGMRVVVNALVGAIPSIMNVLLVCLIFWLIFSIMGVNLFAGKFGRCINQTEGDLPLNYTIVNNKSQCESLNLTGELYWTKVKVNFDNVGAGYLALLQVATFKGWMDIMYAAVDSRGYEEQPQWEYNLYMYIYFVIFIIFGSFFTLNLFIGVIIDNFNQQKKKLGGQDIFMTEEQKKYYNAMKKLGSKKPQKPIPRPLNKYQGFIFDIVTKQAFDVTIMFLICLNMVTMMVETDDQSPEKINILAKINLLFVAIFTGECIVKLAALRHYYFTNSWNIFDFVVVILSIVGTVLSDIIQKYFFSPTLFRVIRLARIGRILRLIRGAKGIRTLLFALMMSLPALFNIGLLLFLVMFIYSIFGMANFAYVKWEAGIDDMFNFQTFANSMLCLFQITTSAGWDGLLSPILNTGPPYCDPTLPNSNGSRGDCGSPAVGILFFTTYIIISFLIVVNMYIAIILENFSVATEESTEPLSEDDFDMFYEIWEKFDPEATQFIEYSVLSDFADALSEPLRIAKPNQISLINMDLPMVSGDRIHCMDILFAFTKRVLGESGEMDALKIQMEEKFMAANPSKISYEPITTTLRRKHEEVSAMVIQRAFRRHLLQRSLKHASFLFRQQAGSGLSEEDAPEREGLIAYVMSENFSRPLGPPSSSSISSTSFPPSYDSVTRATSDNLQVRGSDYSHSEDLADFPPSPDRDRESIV
For series [18], the system named is HepG2. Briefly: Mitotoxicity in human HepG2 cells upto 1000 uM incubated for 24 hrs by glu/gal assay. Format: toxicity, cell-based. Conditions: hepg2, 24 h.
In series [19] the test system is HepG2. The series can be described thus: Cytotoxicity against human HepG2 cells assessed as reduction in cell growth upto 100 uM incubated for 72 hrs in absence of fetal bovine serum by MTS assay. Format: toxicity, cell-based. Conditions: hepg2, 72 h.
The nature of series [20]: Hemolytic activity in human RBC assessed as hemolysis at 100 uM incubated for 45 mins under shaking condition by spectrophotometer analysis. Format: toxicity, cell-based. Conditions: erythrocyte.
The nature of series [21]: Genotoxicity in CHO-K1 cells up to 50 uM incubated for 24 hrs in presence of rat liver S9 fraction by micronucleus test. Conditions: chinese hamster, s9, 24 h. Format: toxicity, subcellular, Cricetulus griseus.
A short description of series [22]: Genotoxicity in CHO-K1 cells upto 100 uM incubated for 24 hrs in absence of rat liver S9 fraction by micronucleus test. Format: toxicity, cell-based, Cricetulus griseus. The note with it: chinese hamster, cho-k1, 24 h.
Series [23] concerns the target T1, Voltage-gated inwardly rectifying potassium channel KCNH2 (Homo sapiens, UniProt Q12809). Briefly: Inhibition of hERG potassium ion channel expressed in CHO cells at 50 microM by patch-clamp method. Format: toxicity, cell-based.
A short description of series [24]: Metabolic stability in human liver microsomes assessed as intrinsic clearance […] at 1 uM measured upto 60 mins by LC-MS/MS analysis. Format: ADME, Microsome. Conditions: 1 h. Put shortly:
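Pooled human liver microsomes at 0.5 mg/mL in 100 mM KPO4 pH 7.4, compound at 1 μM final. Started with 1 mM NADPH; sampled at 0, 5, 10, 20, 40 and 60 min. Quenched with cold acetonitrile plus internal standard; parent remaining measured by LC–MS/MS. Intrinsic clearance calculated by the Obach approach with literature scaling factors.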

Series [25] has as its target T1, Voltage-gated inwardly rectifying potassium channel KCNH2. The series can be described thus: Inhibition of hERG channel expressed in HEK293 cells at -40 mV holding potential by whole-cell voltage clamp method. Format: toxicity, cell-based.
A short description of series [26]: Inhibition of Acinetobacter baumannii topoisomerase 4 decatenation incubated for 30 mins in presence of ATP by ethidium bromide staining based analysis.
A short description of series [27]: Inhibition of Pseudomonas aeruginosa topoisomerase 4 decatenation incubated for 30 mins in presence of ATP by ethidium bromide staining based analysis.
The target in series [28] is Topoisomerase IV (Staphylococcus aureus, UniProt P0C1S7+P0C1U9). The series can be described thus: Inhibition of Staphylococcus aureus topoisomerase 4 decatenation incubated for 30 mins in presence of ATP by ethidium bromide staining based analysis. Format: protein-complex assay.
Chain of Topoisomerase IV (P0C1U9 whole entry): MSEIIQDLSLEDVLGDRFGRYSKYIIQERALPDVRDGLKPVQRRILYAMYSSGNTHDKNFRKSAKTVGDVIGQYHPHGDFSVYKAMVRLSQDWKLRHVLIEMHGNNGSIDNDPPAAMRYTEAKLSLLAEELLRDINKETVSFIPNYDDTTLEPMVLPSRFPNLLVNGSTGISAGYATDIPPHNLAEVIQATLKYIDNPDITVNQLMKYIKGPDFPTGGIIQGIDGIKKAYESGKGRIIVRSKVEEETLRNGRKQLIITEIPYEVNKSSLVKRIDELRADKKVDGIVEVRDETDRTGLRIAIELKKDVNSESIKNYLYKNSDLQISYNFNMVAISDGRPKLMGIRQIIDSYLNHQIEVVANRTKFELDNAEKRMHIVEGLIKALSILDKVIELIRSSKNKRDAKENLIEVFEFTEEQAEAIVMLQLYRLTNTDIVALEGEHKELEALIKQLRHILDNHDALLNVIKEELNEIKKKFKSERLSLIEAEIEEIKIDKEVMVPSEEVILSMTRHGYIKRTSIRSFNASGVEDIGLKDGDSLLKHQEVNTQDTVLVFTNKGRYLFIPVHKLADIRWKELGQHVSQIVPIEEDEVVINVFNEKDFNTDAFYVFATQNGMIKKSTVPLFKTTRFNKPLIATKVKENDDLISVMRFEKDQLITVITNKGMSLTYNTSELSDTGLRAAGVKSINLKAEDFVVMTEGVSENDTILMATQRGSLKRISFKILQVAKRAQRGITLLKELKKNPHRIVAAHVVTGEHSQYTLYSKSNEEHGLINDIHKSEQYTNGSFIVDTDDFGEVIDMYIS
Chain of Topoisomerase IV (P0C1S7 whole entry): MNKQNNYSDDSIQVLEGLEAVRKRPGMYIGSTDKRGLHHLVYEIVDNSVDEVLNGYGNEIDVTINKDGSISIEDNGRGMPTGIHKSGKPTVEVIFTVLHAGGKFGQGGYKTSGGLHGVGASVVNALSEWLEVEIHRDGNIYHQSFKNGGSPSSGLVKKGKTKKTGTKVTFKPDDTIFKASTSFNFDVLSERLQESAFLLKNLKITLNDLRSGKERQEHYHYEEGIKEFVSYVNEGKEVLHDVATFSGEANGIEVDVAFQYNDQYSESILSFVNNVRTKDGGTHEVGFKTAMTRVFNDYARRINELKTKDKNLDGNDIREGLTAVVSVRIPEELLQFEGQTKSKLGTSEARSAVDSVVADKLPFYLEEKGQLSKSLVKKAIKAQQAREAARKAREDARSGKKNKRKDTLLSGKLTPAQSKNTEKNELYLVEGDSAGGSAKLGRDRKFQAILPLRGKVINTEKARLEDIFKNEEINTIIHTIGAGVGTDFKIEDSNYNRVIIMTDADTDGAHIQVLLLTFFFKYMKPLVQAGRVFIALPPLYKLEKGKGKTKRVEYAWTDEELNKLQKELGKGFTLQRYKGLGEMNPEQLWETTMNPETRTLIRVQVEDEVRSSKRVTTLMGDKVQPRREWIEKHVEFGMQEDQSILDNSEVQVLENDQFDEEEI
Series [29] concerns the target DNA gyrase (Escherichia coli, UniProt P0AES4+P0AES6). The series can be described thus: Inhibition of Escherichia coli DNA gyrase supercoiling. Format: protein-complex assay. Put shortly:
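E. coli gyrase supercoiling measured in a high-throughput plate assay from a commercial kit. Seven inhibitor concentrations; IC50 fitted from the curve, mean of three independent experiments.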

A short description of series [30]: Thermodynamic solubility of compound in 100 mM PBS buffer at pH 7.4 incubated for 48 hrs under shaking condition by LC-MS/MS analysis. Format: physicochemical. Conditions: read-out: Therm_solubility.
Series [31] relates to Acinetobacter baumannii. The series can be described thus: Antibacterial activity against clinical isolate Acinetobacter baumannii assessed as bacterial growth inhibition at 32 ug/ml by CLSI based broth microdilution method relative to control. Format: functional.
Series [32] deals with Acinetobacter baumannii. Briefly: Antibacterial activity against non multi-drug resistant Acinetobacter baumannii assessed as bacterial growth inhibition at 8 ug/ml by CLSI based broth microdilution method relative to control. Format: functional. Set-up: scale not given: the % may be the effect or the level left. The note with it: dose 8 µg/ml. Put shortly: (§1)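 Panel of 100 A. baumannii strains of diverse geographic origin, 50 MDR and 50 non-MDR. Tested at a contract lab by broth microdilution following CLSI guidelines. Read-out is the percentage of strains inhibited at each concentration.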

The subject of series [33] is Acinetobacter baumannii. Briefly: Antibacterial activity against multi-drug resistant Acinetobacter baumannii assessed as bacterial growth inhibition by CLSI based broth microdilution method. Format: functional.
The subject of series [34] is Acinetobacter baumannii. The series can be described thus: Antibacterial activity against multi-drug resistant Acinetobacter baumannii assessed as bacterial growth inhibition at 8 ug/ml by CLSI based broth microdilution method relative to control. Format: functional. On the set-up: scale not given: the % may be the effect or the level left. Conditions: dose 8 µg/ml. Put shortly: as §1

What is called inhibition is how much of the control response was suppressed. For orientation: fraction unbound means free concentration divided by total concentration. The term IC50 denotes the concentration that inhibits the measured activity by half. As usually defined, the MIC is the lowest concentration that inhibits growth of the organism.

Converted amounts (≈) assume the structure as drawn. The source made the active and inactive calls. The rule behind the calls is not given here.

T1 sequence (Q12809 whole entry): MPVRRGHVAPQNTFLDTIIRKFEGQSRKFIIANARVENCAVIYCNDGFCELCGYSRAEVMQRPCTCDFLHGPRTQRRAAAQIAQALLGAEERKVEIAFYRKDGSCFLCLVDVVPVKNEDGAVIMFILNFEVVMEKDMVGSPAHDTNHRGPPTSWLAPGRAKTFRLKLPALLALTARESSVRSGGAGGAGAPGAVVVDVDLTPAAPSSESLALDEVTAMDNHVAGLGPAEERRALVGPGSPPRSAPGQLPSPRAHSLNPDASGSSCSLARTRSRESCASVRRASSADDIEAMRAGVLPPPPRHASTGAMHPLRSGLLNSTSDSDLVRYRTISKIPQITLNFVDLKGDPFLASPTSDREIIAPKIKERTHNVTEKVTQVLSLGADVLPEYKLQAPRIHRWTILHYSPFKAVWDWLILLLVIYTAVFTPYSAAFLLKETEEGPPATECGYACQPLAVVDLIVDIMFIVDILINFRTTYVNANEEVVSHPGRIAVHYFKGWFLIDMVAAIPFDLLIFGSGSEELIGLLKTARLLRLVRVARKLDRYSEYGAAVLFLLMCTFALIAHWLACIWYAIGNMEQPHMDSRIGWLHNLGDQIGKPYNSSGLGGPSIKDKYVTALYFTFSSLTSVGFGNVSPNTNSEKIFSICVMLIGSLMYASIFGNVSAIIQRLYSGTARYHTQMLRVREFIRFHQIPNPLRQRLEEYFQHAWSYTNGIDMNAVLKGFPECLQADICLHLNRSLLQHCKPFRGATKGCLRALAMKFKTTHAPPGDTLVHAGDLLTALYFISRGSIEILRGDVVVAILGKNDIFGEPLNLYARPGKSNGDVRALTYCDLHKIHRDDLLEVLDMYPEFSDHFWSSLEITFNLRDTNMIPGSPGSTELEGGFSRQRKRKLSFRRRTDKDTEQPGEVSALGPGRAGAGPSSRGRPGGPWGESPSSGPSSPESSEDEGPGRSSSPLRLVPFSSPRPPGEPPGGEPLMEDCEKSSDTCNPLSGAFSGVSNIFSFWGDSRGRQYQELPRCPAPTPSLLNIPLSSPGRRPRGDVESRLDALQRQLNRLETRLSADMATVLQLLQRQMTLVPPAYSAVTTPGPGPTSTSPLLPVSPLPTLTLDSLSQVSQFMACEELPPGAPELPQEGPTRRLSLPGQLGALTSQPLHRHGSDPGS

In the case of `Cc1[nH]c(C(=O)Nc2nc3c(N4CCNCC4)cc(C(=O)O)cc3s2)c(Cl)c1Cl`, the result in series [1], in [2], in series [3], in [4] and in [5] was inactive.
For COLISTIN, the inhibition entry in series [6] was “Active”.
For `Cc1[nH]c(C(=O)Nc2nc3c(N4CCOC[C@H]4C)cc(C(=O)O)cc3s2)c(Cl)c1Cl`, the fraction unbound at 4 h, 5 µM in [7] stood at 0.011.
Regarding `Cc1[nH]c(C(=O)Nc2nc3c(N4CC[C@H](N(C)C)C4)cc(C(=O)O)cc3s2)c(Cl)c1Cl`, the result in series [1], in series [2], in series [3], in [4] and in series [5] was inactive. The same compound had an IC50 in series [8] of 120 nM.
`Cc1[nH]c(C(=O)Nc2nc3c(N4CCCC4)cc(C(=O)O)cc3s2)c(Cl)c1Cl` had an IC50 in series [8] below 100 nM.
Regarding `Cc1[nH]c(C(=O)Nc2nc3c(N4CCOCC4)cc(C(=O)O)cc3s2)cc1Cl`, the outcome in series [9], in [10], in series [11], in series [12] and in series [13] was Active.
On to `Cc1[nH]c(C(=O)Nc2nc3c(N4CCOCC4)cc(C(=O)O)cc3s2)c(Cl)c1Cl`, for which the Activity result in series [14], in series [15], in series [16], in series [18], in series [19] and in series [20] was “Non-Toxic” each time. The Activity entry in [21] and in series [22] was “Non-Toxic” throughout. In addition, the “inhibition (INH)” value in [17], in series [23] and in [25] was “Not Active” throughout. In [24], the CLint is 13 µL/min.
Take `CO[C@@H]1[C@@H](OC(N)=O)[C@@H](O)[C@H](Oc2ccc3c(O)c(NC(=O)c4ccc(O)c(CC=C(C)C)c4)c(=O)oc3c2C)OC1(C)C` [NOVOBIOCIN]: the IC50 is 9460 nM in [26], 8360 nM in series [27] and 13300 nM in series [28].
In [8], `Cc1[nH]c(C(=O)Nc2nc3c(N4CCOC4=O)cc(C(=O)O)cc3s2)c(Cl)c1Cl` gave an IC50 of 120 nM.
For `Cc1[nH]c(C(=O)Nc2nc3c(N4CCOC[C@@H]4C)cc(C(=O)O)cc3s2)c(Cl)c1Cl`, the concentration for half-maximal inhibition (IC50) in [29] is 17 nM.
Consider `Cc1[nH]c(C(=O)Nc2nc3c(N4C[C@H]5CC[C@@H](C4)O5)cc(C(=O)O)cc3s2)c(Cl)c1Cl`, for which the MIC in [3] came to 16 µg/mL (≈ 33.2 µM).
As to `Cc1[nH]c(C(=O)Nc2nc3c(N4[C@@H]5CC[C@H]4COC5)cc(C(=O)O)cc3s2)c(Cl)c1Cl`, the solubility thermodynamic at 48 h in [30] was 0.26 µM (≈ 0.125 µg/mL). The compound further came in with an IC50 in [8] of 140 nM.
For the compound `C[C@H]1c2cccc(O)c2C(=O)C2=C(O)[C@]3(O)C(=O)C(C(N)=O)=C(O)[C@@H](N(C)C)[C@@H]3[C@@H](O)[C@@H]21` [DOXYCYCLINE], the inhibition at 32 µg/mL in [31] stood at 100%.
`Cc1[nH]c(C(=O)Nc2nc3c(N4CCC(=S)CC4)cc(C(=O)O)cc3s2)c(Cl)c1Cl` yielded an IC50 in series [8] below 100 nM.
As to `Cc1[nH]c(C(=O)Nc2nc3c(N4CC[C@H](N)C4)cc(C(=O)O)cc3s2)c(Cl)c1Cl`, the outcome in series [2], in [3], in series [4] and in [5] was inactive. Further, the IC50 in series [8] was below 100 nM.
With `Cc1[nH]c(C(=O)Nc2nc3c(N4CCC(O)CC4)cc(C(=O)O)cc3s2)c(Cl)c1Cl`, the outcome in [2], in [3], in [4] and in [5] was inactive.
For `Cc1[nH]c(C(=O)Nc2nc3c(CN4CCOCC4)cc(C(=O)O)cc3s2)c(Cl)c1Cl`, the result in series [1], in series [2], in [3], in series [4] and in series [5] was inactive. Also, the IC50 in [8] was 120 nM.
On to `COCCCNc1cc(C(=O)O)cc2sc(NC(=O)c3[nH]c(C)c(Cl)c3Cl)nc12.N`, for which the minimum inhibitory concentration (MIC) in series [9] and in [13] was below 0.0312 µg/mL in each case.
With `CN(C)c1cc(NC(=O)CNC(C)(C)C)c(O)c2c1C[C@H]1C[C@H]3[C@H](N(C)C)C(O)=C(C(N)=O)C(=O)[C@@]3(O)C(O)=C1C2=O` [TIGECYCLINE], the Activity in series [32] and in series [34] was 100% each time. In addition, the MIC in series [33] is above 16 µg/mL.
